Assay results: article PMC7079113 (Diabetes, Obesity & Metabolism, 2019)
Marks after values point to notes of the source that are not given here.

Key:
[1] = Single-dose safety and local tolerability; type: in vivo, patients with type 1 diabetes mellitus (human); conditions: for Hypoglycaemic events at various time points after the clamp period: > 30 hours after injection, considered a side effect of the patients' usual insulin treatment; for Number of AEs during or after administration / Patients who experienced AEs during or after administration / Patients who experienced AEs during or after administration, percentage: safety population N = 114
Procedure, shortened: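 Randomised crossover in which each patient received three insulin glargine preparations as single s.c. 0.4 U/kg doses, at visits 5–28 days apart (minimum 5-day washout). Each dose was given under a 30-h automated euglycaemic clamp. Safety and injection-site tolerability were assessed at each visit: AEs, haematology, biochemistry, urinalysis, physical exam, vital signs, ECGs and blood glucose. Hypoglycaemia was graded severe/symptomatic/asymptomatic. Results were summarised descriptively.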

glucose infusion rate = experiment: 30-hour automated euglycaemic clamp; type: in vivo, patients with type 1 diabetes mellitus (human); conditions: for AUCGIR0–6h, geometric mean (90% CI): 0-6 h; for AUCGIR0–6h, geometric mean (90% CI) / AUCGIR6–30h, geometric mean (90% CI): N = 111 MYL-1501D, 111 US IG, 113 EU IG; for AUCGIR6–30h, geometric mean (90% CI): 6-30 h
[2] = LC–MS/MS; for AUCins.0‐6h of M1, geometric mean (90% CI) / AUCins.6‐30h of M1, geometric mean (90% CI): secondary PK endpoint, 87 US IG; for AUCins.0‐6h of M1, geometric mean (90% CI): N = 85 MYL-1501D, 84 EU IG; for AUCins.6‐30h of M1, geometric mean (90% CI): N = 87 MYL-1501D, 86 EU IG
[3] = ELISA, ratio of treatments vs US IG
[4] = secondary PD, vs US IG, N = 111
[5] = vs US IG, N = 74 (MYL-1501D), 72 (EU IG)

| Substance | Hypoglycaemic events at various time points after the clamp period [1] | Tolerability ([1]; single s.c. 0.4 U/kg) | Number of AEs during or after administration ([1]; single s.c. 0.4 U/kg) | Patients who experienced AEs during or after administration ([1]; single s.c. 0.4 U/kg) | Patients who experienced AEs during or after administration, percentage ([1]; single s.c. 0.4 U/kg) | AUCGIR0–30h (secondary analysis), geometric LS mean ratio (90% CI) vs US IG (glucose infusion rate; including very low response profiles, linear mixed model, vs US IG, n = 111) | GIRmax, geometric LS mean ratio (90% CI) vs US IG (glucose infusion rate; primary PD, vs US IG, N = 102) | AUCGIR0–6h, geometric mean (90% CI) (glucose infusion rate; secondary PD) | AUCGIR6–30h, geometric mean (90% CI) (glucose infusion rate; secondary PD) | AUCGIR0–6h, geometric LS mean ratio (90% CI) vs US IG (glucose infusion rate; [4]) | AUCGIR6–30h, geometric LS mean ratio (90% CI) vs US IG (glucose infusion rate; [4]) | AUCins.0‐6h of M1, geometric LS mean ratio (90% CI) vs US IG ([2]; vs US IG, N = 73 (MYL-1501D), 71 (EU IG)) | AUCins.0–30h of M1, geometric LS mean ratio (90% CI) vs US IG [2, 5] | AUCins.6‐30h of M1, geometric LS mean ratio (90% CI) vs US IG [2, 5] | Cins.max of M1, geometric LS mean ratio (90% CI) vs US IG [2, 5] | AUCins.0‐6h of M1, geometric mean (90% CI) [2] | AUCins.6‐30h of M1, geometric mean (90% CI) [2] | AUCins.0–30h, geometric LS mean ratio (90% CI) vs US IG ([3]; N = 107) | Cins.max, geometric LS mean ratio (90% CI) vs US IG ([3]; N = 110) | Injection site reactions ([1]; mild, single s.c. 0.4 U/kg) |
| --- | --- | --- | --- | --- | --- | --- | --- | --- | --- | --- | --- | --- | --- | --- | --- | --- | --- | --- | --- | --- |
| insulin glargine [EU IG] | six | generally well tolerated | 34 AEs | 24 patients | 21.1% | 0.96 (0.77–1.20) ^e | 0.98 (0.90–1.07) | 72.8 (49.4–107) mg/kg | 567 (418–769) mg/kg | 0.82 (0.55–1.23) | 1.09 (0.79–1.48) | 1.06 (0.93–1.20) | 1.01 (0.94–1.08) | 1.00 (0.93–1.08) | 1.02 (0.96–1.08) | 203 (180–229) pmol·h/L | 1088 (1001–1181) pmol·h/L | 1.02 (0.95–1.09) | 1.00 (0.93–1.08) | – |
| insulin glargine [US IG] | 16 | generally well tolerated | 34 AEs | 20 patients | 17.9% | – | – | 88.3 (59.7–131) mg/kg | 522 (384–710) mg/kg | – | – | – | – | – | – | 192 (171–217) pmol·h/L | 1086 (1000–1179) pmol·h/L | – | – | one |
